# Data taken from ChEMBL document CHEMBL3525900, “Pharmacokinetics, distribution, and metabolism of [14C]sunitinib in rats, monkeys, and humans” (Drug Metab Dispos, 2012).
# Experiments:
# [1] = Drug concentration in female albino rat uterus assessed as radioactivity per gram of tissue at 20 mg/kg administered as single dose via gastric gavage measured after 6 hrs by autoradiographic analysis; assay type: ADME, organism-based; parameters: dose 20 mg/kg, dosed compound name [14C]Sunitinib; conditions: in vivo, po
# [2] = Drug concentration in male albino rat skeletal muscle assessed as radioactivity per gram of tissue at 20 mg/kg administered as single dose via gastric gavage measured after 3 hrs by autoradiographic analysis; assay type: ADME, organism-based; parameters: dose 20 mg/kg, dosed compound name [14C]Sunitinib; conditions: in vivo, po
# [3] = Drug concentration in female albino rat bone marrow assessed as radioactivity per gram of tissue at 20 mg/kg administered as single dose via gastric gavage measured after 3 hrs by autoradiographic analysis; assay type: ADME, organism-based; parameters: dose 20 mg/kg, dosed compound name [14C]Sunitinib; conditions: in vivo, po
# How it was run: (§1)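 Sprague Dawley (albino) and Lister Hooded (pigmented) rats, ca 7-8 weeks old, 179-310 g, acclimated 7 days. Single gavage dose of [14C]sunitinib L-malate (15 mg freebase/kg, 100 µCi/kg). One male and one female killed by CO2 per time point: albino at 3, 6, 24, 72, 168 h; pigmented at 24, 72, 168, 336 h. Carcasses frozen in solid CO2/hexane, 30 µm sagittal sections freeze-dried. Tissue radioactivity read by quantitative whole-body autoradiography against regression of standards, mean background subtracted.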
# [4] = Drug concentration in female albino rat salivary gland assessed as radioactivity per gram of tissue at 20 mg/kg administered as single dose via gastric gavage measured after 3 hrs by autoradiographic analysis; assay type: ADME, organism-based; parameters: dose 20 mg/kg, dosed compound name [14C]Sunitinib; conditions: in vivo, po
# How it was run: (§2)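 Sprague Dawley albino rats, ca 7-8 weeks old, dosed once by gastric gavage with [14C]sunitinib L-malate (15 mg freebase/kg, 100 µCi/kg). One male and one female killed by CO2 at 3, 6, 24, 72 and 168 h. Carcasses frozen in solid CO2/hexane, embedded and cut into 30 µm sagittal sections, then freeze-dried. Radioactivity quantified by whole-body autoradiography against standards by regression, background subtracted.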
# [5] = tested on: Thymus; experiment: Drug concentration in male albino rat thymus assessed as radioactivity per gram of tissue at 20 mg/kg administered as single dose via gastric gavage measured after 3 hrs by autoradiographic analysis; assay type: ADME, organism-based; parameters: dose 20 mg/kg, dosed compound name [14C]Sunitinib; conditions: in vivo, po
# [6] = tested on: Rattus norvegicus; experiment: Total drug recovery in male Sprague-Dawley rat at 15 mg/kg, po administered as single dose during 0 to 72 hrs by liquid scintillation counting; assay type: ADME, organism-based; parameters: dose 15 mg/kg, dosed compound name [14C]Sunitinib, route oral; conditions: in vivo
# [7] = Drug concentration in male Lister Hooded pigmented rat uveal tract assessed as radioactivity per gram of tissue at 20 mg/kg administered as single dose via gastric gavage measured after 72 hrs by autoradiographic analysis; assay type: ADME, organism-based; parameters: dose 20 mg/kg, dosed compound name [14C]Sunitinib; conditions: in vivo, po
# [8] = tested on: Thymus; experiment: Drug concentration in female albino rat thymus assessed as radioactivity per gram of tissue at 20 mg/kg administered as single dose via gastric gavage measured after 6 hrs by autoradiographic analysis; assay type: ADME, organism-based; parameters: dose 20 mg/kg, dosed compound name [14C]Sunitinib; conditions: in vivo, po
# [9] = tested on: Spleen; experiment: Drug concentration in female albino rat spleen assessed as radioactivity per gram of tissue at 20 mg/kg administered as single dose via gastric gavage measured after 3 hrs by autoradiographic analysis; assay type: ADME, organism-based; parameters: dose 20 mg/kg, dosed compound name [14C]Sunitinib; conditions: in vivo, po
# [10] = Drug concentration in female albino rat lymph node assessed as radioactivity per gram of tissue at 20 mg/kg administered as single dose via gastric gavage measured after 3 hrs by autoradiographic analysis; assay type: ADME, organism-based; parameters: dose 20 mg/kg, dosed compound name [14C]Sunitinib; conditions: in vivo, po; how it was run: as §2
# [11] = tested on: Small intestine; experiment: Drug concentration in male albino rat small intestine assessed as radioactivity per gram of tissue at 20 mg/kg administered as single dose via gastric gavage measured after 3 hrs by autoradiographic analysis; assay type: ADME, organism-based; parameters: dose 20 mg/kg, dosed compound name [14C]Sunitinib; conditions: in vivo, po
# [12] = Drug concentration in female albino rat lymph node assessed as radioactivity per gram of tissue at 20 mg/kg administered as single dose via gastric gavage measured after 6 hrs by autoradiographic analysis; assay type: ADME, organism-based; parameters: dose 20 mg/kg, dosed compound name [14C]Sunitinib; conditions: in vivo, po; how it was run: as §2
# [13] = tested on: Lung; experiment: Drug concentration in female Lister Hooded pigmented rat lung assessed as radioactivity per gram of tissue at 20 mg/kg administered as single dose via gastric gavage measured after 24 hrs by autoradiographic analysis; assay type: ADME, organism-based; parameters: dose 20 mg/kg, dosed compound name [14C]Sunitinib; conditions: in vivo, po
# How it was run: (§3)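 Lister Hooded (pigmented) rats, ca 7-8 weeks old, acclimated 7 days, given [14C]sunitinib L-malate by gastric gavage at 20 mg/kg (15 mg freebase/kg, 100 µCi/kg). One male and one female killed by CO2 at 24, 72, 168 and 336 h. Carcasses frozen in solid CO2/hexane and embedded in frozen cellulose. 30 µm sagittal cryosections were freeze-dried. Tissue radioactivity measured by quantitative whole-body autoradiography against calibration standards, with background subtracted.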
# [14] = tested on: Cynomolgus monkey; experiment: Cmax as total radioactivity in female cynomolgus monkey plasma at 6 mg/kg, po administered as single dose by LC/MS/MS analysis; assay type: ADME, organism-based, Macaca fascicularis; parameters: dose 6 mg/kg, dosed compound name [14C]Sunitinib, route oral; conditions: in vivo
# How it was run: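 Cynomolgus monkeys of both sexes received one oral gavage of [14C]sunitinib L-malate at 6 mg/kg (37 µCi/kg). Femoral-vein blood was taken into heparin from 0.5 to 336 h. Plasma was kept cold and protected from light, then stored at -80 °C. Total radioactivity was by scintillation counting and sunitinib by methanol-extraction LC-MS-MS. Cmax was from raw data, t½ from the log-linear terminal slope, AUC(0-∞) by linear trapezoidal rule.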
# [15] = Drug recovery in urine of human at 50 mg, po administered as single dose during 0 to 504 hrs by liquid scintillation counting; assay type: ADME, organism-based; parameters: dosed compound name [14C]Sunitinib; conditions: in vivo
# [16] = Drug concentration in female albino rat preputial gland assessed as radioactivity per gram of tissue at 20 mg/kg administered as single dose via gastric gavage measured after 6 hrs by autoradiographic analysis; assay type: ADME, organism-based; parameters: dose 20 mg/kg, dosed compound name [14C]Sunitinib; conditions: in vivo, po; how it was run: as §2
# [17] = Drug concentration in male albino rat bladder assessed as radioactivity per gram of tissue at 20 mg/kg administered as single dose via gastric gavage measured after 24 hrs by autoradiographic analysis; assay type: ADME, organism-based, Urinary bladder; parameters: dose 20 mg/kg, dosed compound name [14C]Sunitinib; conditions: in vivo, po
# [18] = Drug concentration in female albino rat brown fat assessed as radioactivity per gram of tissue at 20 mg/kg administered as single dose via gastric gavage measured after 3 hrs by autoradiographic analysis; assay type: ADME, organism-based, Brown adipose tissue; parameters: dose 20 mg/kg, dosed compound name [14C]Sunitinib; conditions: in vivo, po; how it was run: as §1
# [19] = tested on: Spinal cord; experiment: Drug concentration in female albino rat spinal cord assessed as radioactivity per gram of tissue at 20 mg/kg administered as single dose via gastric gavage measured after 6 hrs by autoradiographic analysis; assay type: ADME, organism-based; parameters: dose 20 mg/kg, dosed compound name [14C]Sunitinib; conditions: in vivo, po
# [20] = tested on: Brain; experiment: Drug concentration in male Lister Hooded pigmented rat brain assessed as radioactivity per gram of tissue at 20 mg/kg administered as single dose via gastric gavage measured after 24 hrs by autoradiographic analysis; assay type: ADME, organism-based; parameters: dose 20 mg/kg, dosed compound name [14C]Sunitinib; conditions: in vivo, po
# [21] = tested on: Adrenal; experiment: Drug concentration in female Lister Hooded pigmented rat adrenal assessed as radioactivity per gram of tissue at 20 mg/kg administered as single dose via gastric gavage measured after 72 hrs by autoradiographic analysis; assay type: ADME, organism-based; parameters: dose 20 mg/kg, dosed compound name [14C]Sunitinib; conditions: in vivo, po; how it was run: as §3
# [22] = Drug concentration in male albino rat salivary gland assessed as radioactivity per gram of tissue at 20 mg/kg administered as single dose via gastric gavage measured after 3 hrs by autoradiographic analysis; assay type: ADME, organism-based; parameters: dose 20 mg/kg, dosed compound name [14C]Sunitinib; conditions: in vivo, po
# [23] = tested on: Rattus norvegicus; experiment: Tmax as total radioactivity in male Sprague-Dawley rat plasma at 15 mg/kg, po administered as single dose by LC/MS/MS analysis; assay type: ADME, organism-based; parameters: dose 15 mg/kg, dosed compound name [14C]Sunitinib, route oral; conditions: in vivo
# [24] = Drug concentration in male Lister Hooded pigmented rat brown fat assessed as radioactivity per gram of tissue at 20 mg/kg administered as single dose via gastric gavage measured after 168 hrs by autoradiographic analysis; assay type: ADME, organism-based, Brown adipose tissue; parameters: dose 20 mg/kg, dosed compound name [14C]Sunitinib; conditions: in vivo, po
# [25] = Drug concentration in male albino rat bone marrow assessed as radioactivity per gram of tissue at 20 mg/kg administered as single dose via gastric gavage measured after 3 hrs by autoradiographic analysis; assay type: ADME, organism-based; parameters: dose 20 mg/kg, dosed compound name [14C]Sunitinib; conditions: in vivo, po
# [26] = tested on: Lung; experiment: Drug concentration in male albino rat lung assessed as radioactivity per gram of tissue at 20 mg/kg administered as single dose via gastric gavage measured after 24 hrs by autoradiographic analysis; assay type: ADME, organism-based; parameters: dose 20 mg/kg, dosed compound name [14C]Sunitinib; conditions: in vivo, po
# [27] = tested on: Spinal cord; experiment: Drug concentration in male Lister Hooded pigmented rat spinal cord assessed as radioactivity per gram of tissue at 20 mg/kg administered as single dose via gastric gavage measured after 168 hrs by autoradiographic analysis; assay type: ADME, organism-based; parameters: dose 20 mg/kg, dosed compound name [14C]Sunitinib; conditions: in vivo, po
# [28] = tested on: Cynomolgus monkey; experiment: Total drug recovery in male cynomolgus monkey at 6 mg/kg, po administered as single dose during 0 to 336 hrs by liquid scintillation counting; assay type: ADME, organism-based, Macaca fascicularis; parameters: dose 6 mg/kg, dosed compound name [14C]Sunitinib, route oral; conditions: in vivo
smiles,measurement,setting,value
CCN(CC)CCNC(=O)c1c(C)[nH]c(/[14CH]=C2\C(=O)Nc3ccc(F)cc32)c1C.O=C(O)C[C@H](O)C(=O)O,Radiolabel recovery,[1],6.63 ugequiv
same,Radiolabel recovery,[2],2.92 ugequiv
same,Radiolabel recovery,[3],10.64 ugequiv
same,Radiolabel recovery,[4],27.64 ugequiv
same,Radiolabel recovery,[5],6.89 ugequiv
same,Radiolabel recovery,[6],85.1%
same,Radiolabel recovery,[7],147.37 ugequiv
same,Radiolabel recovery,[8],9.8 ugequiv
same,Radiolabel recovery,[9],30.72 ugequiv
same,Radiolabel recovery,[10],12.39 ugequiv
same,Radiolabel recovery,[11],8.91 ugequiv
same,Radiolabel recovery,[12],14.48 ugequiv
same,Radiolabel recovery,[13],2.79 ugequiv
same,Cmax,[14],214 ngequiv/ml
same,Radiolabel recovery,[15],16%
same,Radiolabel recovery,[16],14.48 ugequiv
same,Radiolabel recovery,[17],0.35 ugequiv
same,Radiolabel recovery,[18],10.63 ugequiv
same,Radiolabel recovery,[19],0.35 ugequiv
same,Radiolabel recovery,[20],0.06 ugequiv
same,Radiolabel recovery,[21],1.57 ugequiv
same,Radiolabel recovery,[22],17.24 ugequiv
same,Tmax,[23],5 h
same,Radiolabel recovery,[24],0.06 ugequiv
same,Radiolabel recovery,[25],7.55 ugequiv
same,Radiolabel recovery,[26],0.87 ugequiv
same,Radiolabel recovery,[27],0.06 ugequiv
same,Radiolabel recovery,[28],94.1%
